The subject of assay [1] is Staphylococcus aureus. The experiment in a line: Antibacterial activity against Staphylococcus aureus ATCC 23235 incubated for 48 hrs by spectrophotometric analysis. The assay is classed as functional.
The subject of assay [2] is Streptococcus mutans. Put plainly: Antibacterial activity against Streptococcus mutans ATCC 25175 incubated for 48 hrs by spectrophotometric analysis. Type of assay: functional.
The test system of assay [3] is Treponema denticola. Put plainly: Antibacterial activity against Treponema denticola ATCC 35405 incubated for 48 hrs by spectrophotometric analysis. Type of assay: functional. Summed up:
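Broth microdilution MIC: fractions tested at 20–200 μg/mL and pure compounds at 10–200 μg/mL, each with 0.5 × 10^5 CFU/mL inoculum. S. aureus and S. mutans grew aerobically in BHI at 37 °C for 24 h. T. denticola grew anaerobically in BHI at 37 °C for 48 h. Read by A600. MIC is the lowest concentration inhibiting visible growth. Blank and DMSO vehicle controls were included; triplicate.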

In assay [4] the test system is Streptococcus mutans. Put plainly: Antibacterial activity against Streptococcus mutans ATCC 25175 assessed as inhibition of efflux pump by measuring […] in accumulation of ethidium bromide at 0.6 ug/ml and measured after 60 mins by fluorescence assay. Particulars: dose 0.6 µg/ml. The assay is classed as functional, organism-based. Summed up:
(§1)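 EtBr accumulation in S. mutans grown overnight in BHI at 37 °C. Cells were washed twice and resuspended in PBS at OD600 0.6 with 0.4% glucose and 2 μg/mL EtBr (final). Psiadin was tested at 25 and 50 μg/mL, chlorhexidine at 0.6 μg/mL, and psiadin combined with chlorhexidine. DMSO and MeOH (0.5% each) served as negative controls. Fluorescence (ex 525/em 605 nm) was read every 60 s for 60 min at 37 °C.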

In assay [5] the test system is Staphylococcus aureus. The experiment in a line: Antibacterial activity against Staphylococcus aureus ATCC 23235 incubated for 48 hrs by checkerboard assay. The assay is classed as functional. Summed up: (§2)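 Checkerboard: psiadin at 0, 25, 50, 100, 200 μg/mL crossed with chlorhexidine at 5, 2.5, 1.25, 0.6, 0.3, 0 μg/mL. Broth microdilution MIC was read as the lowest concentration with no visible growth (A600). L. plantarum grew in MRS and T. denticola in BHI, both anaerobic at 37 °C. S. aureus and S. mutans grew in aerobic BHI at 37 °C. FIC index calculated from combination versus single-agent MICs.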

For assay [6], the system named is Streptococcus mutans. The experiment in a line: Antibacterial activity against Streptococcus mutans ATCC 25175 incubated for 48 hrs by checkerboard assay. Type of assay: functional. The essentials:
as §2

The test system of assay [7] is Lactiplantibacillus plantarum. The experiment in a line: Antibacterial activity against Lactobacillus plantarum ATCC 8014 incubated for 48 hrs by checkerboard assay. Type of assay: functional. Summed up:
as §2

Assay [8] relates to Treponema denticola. The experiment in a line: Antibacterial activity against Treponema denticola ATCC 35405 incubated for 48 hrs by checkerboard assay. Type of assay: functional. The essentials:
as §2

For assay [9], the system named is Staphylococcus aureus. The experiment in a line: Potentiation of antimicrobial activity against Staphylococcus aureus ATCC 23235 assessed as chlorhexidine MIC at 25 ug/ml incubated for 48 hrs by checkerboard assay. Type of assay: functional. Particulars: dose 25 µg/ml. Summed up:
as §2

In assay [10] the test system is Streptococcus mutans. The experiment in a line: Potentiation of antimicrobial activity against Streptococcus mutans ATCC 25175 assessed as chlorhexidine MIC at 25 ug/ml incubated for 48 hrs by checkerboard assay. Particulars: dose 25 µg/ml. The assay is classed as functional. Summed up:
as §2

The test system of assay [11] is Lactiplantibacillus plantarum. The experiment in a line: Potentiation of antimicrobial activity against Lactobacillus plantarum ATCC 8014 assessed as chlorhexidine MIC at 25 ug/ml incubated for 48 hrs by checkerboard assay. Conditions: dose 25 µg/ml. Type of assay: functional. Summed up:
as §2

Assay [12] concerns Treponema denticola. The experiment in a line: Potentiation of antimicrobial activity against Treponema denticola ATCC 35405 assessed as chlorhexidine MIC at 25 ug/ml incubated for 48 hrs by checkerboard assay. Type of assay: functional. Particulars: dose 25 µg/ml. The essentials:
as §2

The subject of assay [13] is Staphylococcus aureus. The experiment in a line: Potentiation of antimicrobial activity against Staphylococcus aureus ATCC 23235 assessed as chlorhexidine MIC at 50 ug/ml incubated for 48 hrs by checkerboard assay. Conditions: dose 50 µg/ml. The assay is classed as functional. Summed up:
as §2

The test system of assay [14] is Streptococcus mutans. Put plainly: Potentiation of antimicrobial activity against Streptococcus mutans ATCC 25175 assessed as chlorhexidine MIC at 50 ug/ml incubated for 48 hrs by checkerboard assay. Particulars: dose 50 µg/ml. Type of assay: functional. The essentials:
as §2

For assay [15], the system named is Lactiplantibacillus plantarum. The experiment in a line: Potentiation of antimicrobial activity against Lactobacillus plantarum ATCC 8014 assessed as chlorhexidine MIC at 50 ug/ml incubated for 48 hrs by checkerboard assay. The assay is classed as functional. Particulars: dose 50 µg/ml. Summed up:
as §2

In assay [16] the test system is Treponema denticola. The experiment in a line: Potentiation of antimicrobial activity against Treponema denticola ATCC 35405 assessed as chlorhexidine MIC at 50 ug/ml incubated for 48 hrs by checkerboard assay. Conditions: dose 50 µg/ml. Type of assay: functional. Summed up:
as §2

Assay [17] concerns Staphylococcus aureus. Put plainly: Potentiation of antimicrobial activity against Staphylococcus aureus ATCC 23235 assessed as chlorhexidine MIC at 100 ug/ml incubated for 48 hrs by checkerboard assay. The assay is classed as functional. Particulars: dose 100 µg/ml. The essentials:
as §2

The subject of assay [18] is Streptococcus mutans. The experiment in a line: Potentiation of antimicrobial activity against Streptococcus mutans ATCC 25175 assessed as chlorhexidine MIC at 100 ug/ml incubated for 48 hrs by checkerboard assay. Type of assay: functional. Particulars: dose 100 µg/ml. The essentials: as §2
In assay [19] the test system is Lactiplantibacillus plantarum. The experiment in a line: Potentiation of antimicrobial activity against Lactobacillus plantarum ATCC 8014 assessed as chlorhexidine MIC at 100 ug/ml incubated for 48 hrs by checkerboard assay. Type of assay: functional. Conditions: dose 100 µg/ml. Summed up:
as §2

Assay [20] has as its system Treponema denticola. The experiment in a line: Potentiation of antimicrobial activity against Treponema denticola ATCC 35405 assessed as chlorhexidine MIC at 100 ug/ml incubated for 48 hrs by checkerboard assay. The assay is classed as functional. Particulars: dose 100 µg/ml. Summed up:
as §2

Assay [21] concerns Staphylococcus aureus. The experiment in a line: Potentiation of antimicrobial activity against Staphylococcus aureus ATCC 23235 assessed as chlorhexidine MIC at 200 ug/ml incubated for 48 hrs by checkerboard assay. Type of assay: functional. Particulars: dose 200 µg/ml. The essentials: as §2
Assay [22] has as its system Streptococcus mutans. The experiment in a line: Potentiation of antimicrobial activity against Streptococcus mutans ATCC 25175 assessed as chlorhexidine MIC at 200 ug/ml incubated for 48 hrs by checkerboard assay. Type of assay: functional. Particulars: dose 200 µg/ml. Summed up: as §2
In assay [23] the test system is Lactiplantibacillus plantarum. The experiment in a line: Potentiation of antimicrobial activity against Lactobacillus plantarum ATCC 8014 assessed as chlorhexidine MIC at 200 ug/ml incubated for 48 hrs by checkerboard assay. The assay is classed as functional. Particulars: dose 200 µg/ml. The essentials:
as §2

Assay [24] concerns Treponema denticola. Put plainly: Potentiation of antimicrobial activity against Treponema denticola ATCC 35405 assessed as chlorhexidine MIC at 200 ug/ml incubated for 48 hrs by checkerboard assay. The assay is classed as functional. Conditions: dose 200 µg/ml. Summed up:
as §2

In assay [25] the test system is Staphylococcus aureus. Put plainly: Synergistic antimicrobial activity against Staphylococcus aureus ATCC 23235 assessed as fractional inhibitory concentration at 50 ug/ml incubated for 48 hrs in presence of chlorhexidine by checkerboard assay. The assay is classed as functional. Particulars: dose 50 µg/ml. Summed up: as §2
For assay [26], the system named is Staphylococcus aureus. The experiment in a line: Synergistic antimicrobial activity against Staphylococcus aureus ATCC 23235 assessed as fractional inhibitory concentration at 25 ug/ml incubated for 48 hrs in presence of chlorhexidine by checkerboard assay. The assay is classed as functional. Particulars: dose 25 µg/ml. The essentials: as §2
In assay [27] the test system is Streptococcus mutans. Put plainly: Antibacterial activity against Streptococcus mutans ATCC 25175 assessed as inhibition of efflux pump by measuring increase in accumulation of ethidium bromide at 25 to 50 ug/ml and measured after 60 mins by fluorescence assay. Type of assay: functional, organism-based. Particulars: dose 25-50 µg/ml, DDE = dose-dependent effect. The essentials: as §1

The subject of assay [28] is Streptococcus mutans. Put plainly: Antibacterial activity against Streptococcus mutans ATCC 25175 assessed as inhibition of efflux pump by measuring increase in accumulation of ethidium bromide at 50 ug/ml and measured after 60 mins in presence of chlorhexidine by fluorescence assay. Type of assay: functional, organism-based. Conditions: dose 50.0 µg/ml. The essentials: as §1

The subject of assay [29] is Streptococcus mutans. Put plainly: Synergistic antimicrobial activity against Streptococcus mutans ATCC 25175 assessed as fractional inhibitory concentration incubated for 48 hrs in presence of chlorhexidine by checkerboard assay. Type of assay: functional. Conditions: time 24 hrs; in the assay text read “24 hrs” for “48 hrs”. The essentials:
as §2

For assay [30], the system named is Streptococcus mutans. Put plainly: Antibiofilm activity against Streptococcus mutans ATCC 25175 at 50 to 100 ug/ml measured after 24 hrs by crystal violet staining method. Conditions: dose 50-100 µg/ml.

Our source for the MIC, Activity and FIC values is ChEMBL document CHEMBL5120908, “Diterpenoid Constituents of Psiadia punctulata and Evaluation of Their Antimicrobial Activity” (2022).

The structures appear in SMILES notation. In brackets after ≈: the same amount, converted by molar mass. Activity calls are given as the source filed them. The calls are words filed in the database; no cut-off is given here.

One may read the MIC as the lowest concentration found to suppress growth. With `COc1c(OC)c(O)c2c(=O)cc(-c3ccc(O)cc3)oc2c1OC` [XANTHOMICROL], the minimal inhibitory concentration (MIC) in assay [1] was greater than 250 µg/mL; in [2], 180 µg/mL (≈ 523 µM); in [3] it was 200 µg/mL (≈ 581 µM).
`N=C(NCCCCCCNC(=N)NC(=N)Nc1ccc(Cl)cc1)NC(=N)Nc1ccc(Cl)cc1` [CHLORHEXIDINE]: the result in [4] was Active. For the same molecule, the MIC in [5] turned out to be 2.5 µg/mL; in assay [6], 1.25 µg/mL; in assay [7] it was 10 µg/mL; in [8], 2.2 µg/mL.
For `C=C1C[C@]23CC[C@@H]4C(CO)(CO)CC(=O)C[C@@]4(C)[C@@H]2CC[C@H]1C3`, the minimum inhibitory concentration (MIC) in [1] was 125 µg/mL (≈ 393 µM); in assay [2], 140 µg/mL (≈ 440 µM); in assay [3] it was 100 µg/mL (≈ 314 µM); in assay [9] it was 1.25 µg/mL; in [10] it was 1.25 µg/mL; in assay [11], 10 µg/mL. In addition, the minimum inhibitory concentration (MIC) in [12] stood at 2.5 µg/mL; in assay [13], 1.25 µg/mL; in assay [14], 0.6 µg/mL; in [15], 10 µg/mL; in assay [16], 2.5 µg/mL; in assay [17], 0.6 µg/mL. For the same molecule, the MIC in [18] amounted to 0.6 µg/mL; in [19] it was 10 µg/mL; in assay [20], 2.5 µg/mL; in [21], 0.3 µg/mL; in [22] it was 0.3 µg/mL; in assay [23] it was 2.5 µg/mL. In addition, the MIC in [24] was determined as 1.25 µg/mL. For the same molecule, the FIC in [25] was found to be 0.9; in [26], 0.7; in assay [29], 0.85. Further, the Activity entry in [27] was “Dde”. Moreover, the result in assay [28] and in [30] was Active.
